{
  "source": "ChEMBL document CHEMBL4130342",
  "about": "“New semi-synthetic analogs of oleuropein show improved anticancer activity in vitro and in vivo” (Eur J Med Chem, 2017)",
  "data": [
    {"tested_on": "SK-BR-3", "experiment": "Antiproliferative activity against human SKBR3 cells after 72 hrs by MTT reduction assay", "assay_type": "functional, cell-based", "conditions": "SK-BR-3, 72 h", "method_in_brief": "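MTT reduction assay; adherent lines left to adhere overnight, suspension lines (HL-60, K562) seeded on the day. […] Incubation was 72 h at 37°C, with MTT added for the last 4 h. OD read at 545 nm (reference 690 nm). IC50 from 100(A0-A)/A0=50; means ± SD of 3 independent experiments.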", "units": {"IC50": "µM"}, "values": [
      {"compound": "C/C=C1/[C@H](O[C@@H]2O[C@H](COC(C)=O)[C@@H](OC(C)=O)[C@H](OC(C)=O)[C@H]2OC(C)=O)OC=C(C(=O)OC)[C@H]1CC(=O)SCCc1ccccc1", "note": "(stereo in doubt)", "IC50": "> 15"},
      {"compound": "C=C(C)CCOC(=O)C[C@@H]1C(C(=O)OC)=CO[C@@H](O[C@@H]2O[C@H](COC(C)=O)[C@@H](OC(C)=O)[C@H](OC(C)=O)[C@H]2OC(C)=O)/C1=C/C", "IC50": "> 15"},
      {"compound": "C/C=C1/[C@H](O[C@@H]2O[C@H](CO)[C@@H](O)[C@H](O)[C@H]2O)OC=C(C(=O)OC)[C@H]1CC(=O)NCCC", "note": "(stereo in doubt)", "IC50": "> 20"},
      {"compound": "C#CCOC(=O)C[C@@H]1C(C(=O)OC)=CO[C@@H](O[C@@H]2O[C@H](COC(C)=O)[C@@H](OC(C)=O)[C@H](OC(C)=O)[C@H]2OC(C)=O)/C1=C/C", "note": "(stereo in doubt)", "IC50": "> 15"},
      {"compound": "C/C=C1/[C@H](O[C@@H]2O[C@H](CO)[C@@H](O)[C@H](O)[C@H]2O)OC=C(C(=O)OC)[C@H]1CC(=O)OCc1ccccc1", "note": "(stereo in doubt)", "IC50": "> 15"},
      {"compound": "C/C=C1/[C@H](O[C@@H]2O[C@H](CO)[C@@H](O)[C@H](O)[C@H]2O)OC=C(C(=O)OC)[C@H]1CC(=O)OCCc1ccc(OC)c(OC)c1", "IC50": "> 15"},
      {"compound": "C=CCOC(=O)C[C@@H]1C(C(=O)OC)=CO[C@@H](O[C@@H]2O[C@H](COC(C)=O)[C@@H](OC(C)=O)[C@H](OC(C)=O)[C@H]2OC(C)=O)/C1=C/C", "note": "(stereo in doubt)", "IC50": "> 20"},
      {"compound": "C/C=C1/[C@H](O[C@@H]2O[C@H](COC(C)=O)[C@@H](OC(C)=O)[C@H](OC(C)=O)[C@H]2OC(C)=O)OC=C(C(=O)OC)[C@H]1CC(=O)OCCc1ccc(F)cc1", "note": "(stereo in doubt)", "IC50": "> 20"},
      {"compound": "C/C=C1/[C@H](O[C@@H]2O[C@H](CO)[C@@H](O)[C@H](O)[C@H]2O)OC=C(C(=O)O)[C@H]1CC(=O)OC", "note": "(stereo in doubt)", "IC50": "> 20"},
      {"compound": "C/C=C1/[C@H](O[C@@H]2O[C@H](COC(C)=O)[C@@H](OC(C)=O)[C@H](OC(C)=O)[C@H]2OC(C)=O)OC=C(C(=O)OC)[C@H]1CC(=O)OCC", "note": "(stereo in doubt)", "IC50": "> 15"},
      {"compound": "C/C=C1/[C@H](O[C@@H]2O[C@H](COC(C)=O)[C@@H](OC(C)=O)[C@H](OC(C)=O)[C@H]2OC(C)=O)OC=C(C(=O)OC)[C@H]1CC(=O)OCCc1ccc(OC)c(OC)c1", "note": "(stereo in doubt)", "IC50": "> 15"},
      {"compound": "OCCc1ccc(O)c(O)c1", "note": "[HYDROXYTYROSOL]", "IC50": 201},
      {"compound": "C/C=C1/[C@H](O[C@@H]2O[C@H](COC(C)=O)[C@@H](OC(C)=O)[C@H](OC(C)=O)[C@H]2OC(C)=O)OC=C(C(=O)OC)[C@H]1CC(=O)OCCCc1ccc(OC)c(OC)c1", "note": "(stereo in doubt)", "IC50": "> 20"},
      {"compound": "C/C=C1/[C@H](O[C@@H]2O[C@H](CO)[C@@H](O)[C@H](O)[C@H]2O)OC=C(C(=O)OC)[C@H]1CC(=O)OCCCC", "note": "(stereo in doubt)", "IC50": "> 15"},
      {"compound": "C/C=C1/[C@H](O[C@@H]2O[C@H](CO)[C@@H](O)[C@H](O)[C@H]2O)OC=C(C(=O)OC)[C@H]1CC(=O)OCc1ccco1", "note": "(stereo in doubt)", "IC50": "> 15"},
      {"compound": "C/C=C1/[C@H](O[C@@H]2O[C@H](COC(C)=O)[C@@H](OC(C)=O)[C@H](OC(C)=O)[C@H]2OC(C)=O)OC=C(C(=O)OC)[C@H]1CC(=O)OCc1ccccc1", "note": "(stereo in doubt)", "IC50": "> 15"},
      {"compound": "C/C=C1/[C@H](O[C@@H]2O[C@H](COC(C)=O)[C@@H](OC(C)=O)[C@H](OC(C)=O)[C@H]2OC(C)=O)OC=C(C(=O)OC)[C@H]1CC(=O)OCCc1ccc2c(c1)OCCO2", "note": "(stereo in doubt)", "IC50": "> 15"},
      {"compound": "C/C=C1/[C@H](O[C@@H]2O[C@H](CO)[C@@H](O)[C@H](O)[C@H]2O)OC=C(C(=O)OC)[C@H]1CC(=O)OCCc1ccc(O)cc1", "note": "[LIGSTROSIDE]", "IC50": "> 20"},
      {"compound": "C/C=C1/[C@H](O[C@@H]2O[C@H](COC(C)=O)[C@@H](OC(C)=O)[C@H](OC(C)=O)[C@H]2OC(C)=O)OC=C(C(=O)OC)[C@H]1CC(=O)OCCc1ccc([N+](=O)[O-])cc1", "note": "(stereo in doubt)", "IC50": "> 20"},
      {"compound": "C/C=C1/[C@H](O[C@@H]2O[C@H](COC(C)=O)[C@@H](OC(C)=O)[C@H](OC(C)=O)[C@H]2OC(C)=O)OC=C(C(=O)OC)[C@H]1CC(=O)OC", "note": "(stereo in doubt)", "IC50": "> 15"},
      {"compound": "C/C=C1/[C@H](O[C@@H]2O[C@H](COC(C)=O)[C@@H](OC(C)=O)[C@H](OC(C)=O)[C@H]2OC(C)=O)OC=C(C(=O)O)[C@H]1CC(=O)OC", "note": "(stereo in doubt)", "IC50": "> 20"},
      {"compound": "C/C=C1/[C@H](O[C@@H]2O[C@H](CO)[C@@H](O)[C@H](O)[C@H]2O)OC=C(C(=O)OC)[C@H]1CC(=O)OCCc1ccc(F)cc1", "note": "(stereo in doubt)", "IC50": "> 20"},
      {"compound": "C/C=C1/[C@H](O[C@@H]2O[C@H](COC(C)=O)[C@@H](OC(C)=O)[C@H](OC(C)=O)[C@H]2OC(C)=O)OC=C(C(=O)O)[C@H]1CC(=O)O", "IC50": "> 20"},
      {"compound": "C/C=C1/[C@H](O[C@@H]2O[C@H](COC(C)=O)[C@@H](OC(C)=O)[C@H](OC(C)=O)[C@H]2OC(C)=O)OC=C(C(=O)OC)[C@H]1CC(=O)OCCCC", "note": "(stereo in doubt)", "IC50": "> 15"},
      {"compound": "C/C=C1/[C@H](O[C@@H]2O[C@H](CO)[C@@H](O)[C@H](O)[C@H]2O)OC=C(C(=O)OC)[C@H]1CC(=O)OCC", "note": "(stereo in doubt)", "IC50": "> 15"},
      {"compound": "C/C=C1/[C@H](O[C@@H]2O[C@H](CO)[C@@H](O)[C@H](O)[C@H]2O)OC=C(C(=O)OC)[C@H]1CC(=O)OCCC", "note": "(stereo in doubt)", "IC50": "> 15"},
      {"compound": "C/C=C1/[C@H](O[C@@H]2O[C@H](CO)[C@@H](O)[C@H](O)[C@H]2O)OC=C(C(=O)OC)[C@H]1CC(=O)OCCc1ccc([N+](=O)[O-])cc1", "note": "(stereo in doubt)", "IC50": "> 20"},
      {"compound": "C/C=C1/[C@H](O[C@@H]2O[C@H](COC(C)=O)[C@@H](OC(C)=O)[C@H](OC(C)=O)[C@H]2OC(C)=O)OC=C(C(=O)OC)[C@H]1CC(=O)O", "IC50": "> 15"},
      {"compound": "C=C(C)CCOC(=O)C[C@@H]1C(C(=O)OC)=CO[C@@H](O[C@@H]2O[C@H](CO)[C@@H](O)[C@H](O)[C@H]2O)/C1=C/C", "note": "(stereo in doubt)", "IC50": "> 15"},
      {"compound": "C/C=C1/[C@H](O[C@@H]2O[C@H](COC(C)=O)[C@@H](OC(C)=O)[C@H](OC(C)=O)[C@H]2OC(C)=O)OC=C(C(=O)OC)[C@H]1CC(=O)SCCC", "note": "(stereo in doubt)", "IC50": "> 15"},
      {"compound": "C/C=C1/[C@H](O[C@@H]2O[C@H](COC(C)=O)[C@@H](OC(C)=O)[C@H](OC(C)=O)[C@H]2OC(C)=O)OC=C(C(=O)OC)[C@H]1CC(=O)OCCc1ccc(OC)cc1", "note": "(stereo in doubt)", "IC50": "> 20"},
      {"compound": "C/C=C1/[C@H](O[C@@H]2O[C@H](CO)[C@@H](O)[C@H](O)[C@H]2O)OC=C(C(=O)OC)[C@H]1CC(=O)O", "IC50": "> 15"},
      {"compound": "C/C=C1/[C@H](O[C@@H]2O[C@H](COC(C)=O)[C@@H](OC(C)=O)[C@H](OC(C)=O)[C@H]2OC(C)=O)OC=C(C(=O)OC)[C@H]1CC(=O)OCc1ccc2c(c1)OCCO2", "note": "(stereo in doubt)", "IC50": "> 15"},
      {"compound": "C/C=C1/[C@H](O[C@@H]2O[C@H](CO)[C@@H](O)[C@H](O)[C@H]2O)OC=C(C(=O)OC)[C@H]1CC(=O)OCCc1ccc(OC)cc1", "note": "(stereo in doubt)", "IC50": "> 20"},
      {"compound": "C/C=C1/[C@H](O[C@@H]2O[C@H](COC(C)=O)[C@@H](OC(C)=O)[C@H](OC(C)=O)[C@H]2OC(C)=O)OC=C(C(=O)OC)[C@H]1CC(=O)OCc1ccco1", "note": "(stereo in doubt)", "IC50": "> 15"},
      {"compound": "C/C=C1/[C@H](O[C@@H]2O[C@H](COC(C)=O)[C@@H](OC(C)=O)[C@H](OC(C)=O)[C@H]2OC(C)=O)OC=C(C(=O)OC)[C@H]1CC(=O)OCCC1CCCCC1", "IC50": "> 15"},
      {"compound": "C/C=C1/[C@H](O[C@@H]2O[C@H](COC(C)=O)[C@@H](OC(C)=O)[C@H](OC(C)=O)[C@H]2OC(C)=O)OC=C(C(=O)O)[C@H]1CC(=O)OCCCCCCCCCCCCCCCC", "IC50": "> 20"},
      {"compound": "C/C=C1/[C@H](O[C@@H]2O[C@H](CO)[C@@H](O)[C@H](O)[C@H]2O)OC=C(C(=O)OC)[C@H]1CC(=O)OCc1ccc(OC)c(OC)c1", "note": "(stereo in doubt)", "IC50": "> 15"},
      {"compound": "C/C=C1/[C@H](O[C@@H]2O[C@H](CO)[C@@H](O)[C@H](O)[C@H]2O)OC=C(C(=O)OC)[C@H]1CC(=O)OCCc1ccc2c(c1)OCCO2", "note": "(stereo in doubt)", "IC50": "> 20"},
      {"compound": "C/C=C1/[C@H](O[C@@H]2O[C@H](CO)[C@@H](O)[C@H](O)[C@H]2O)OC=C(C(=O)OC)[C@H]1CC(=O)OCCCc1ccc(OC)c(OC)c1", "note": "(stereo in doubt)", "IC50": "> 20"},
      {"compound": "C/C=C1/[C@H](O[C@@H]2O[C@H](CO)[C@@H](O)[C@H](O)[C@H]2O)OC=C(C(=O)OC)[C@H]1CC(=O)OCc1ccc2c(c1)OCCO2", "note": "(stereo in doubt)", "IC50": "> 15"},
      {"compound": "C/C=C1/[C@H](O[C@@H]2O[C@H](CO)[C@@H](O)[C@H](O)[C@H]2O)OC=C(C(=O)OC)[C@H]1CC(=O)OC", "note": "(stereo in doubt)", "IC50": "> 15"},
      {"compound": "C/C=C1/[C@H](O[C@@H]2O[C@H](COC(C)=O)[C@@H](OC(C)=O)[C@H](OC(C)=O)[C@H]2OC(C)=O)OC=C(C(=O)OC)[C@H]1CC(=O)OCCC(C)C", "note": "(stereo in doubt)", "IC50": "> 15"},
      {"compound": "C/C=C1/[C@H](O[C@@H]2O[C@H](COC(C)=O)[C@@H](OC(C)=O)[C@H](OC(C)=O)[C@H]2OC(C)=O)OC=C(C(=O)OC)[C@H]1CC(=O)OCc1ccc(OC)c(OC)c1", "note": "(stereo in doubt)", "IC50": "> 15"},
      {"compound": "C#CCOC(=O)C[C@@H]1C(C(=O)OC)=CO[C@@H](O[C@@H]2O[C@H](CO)[C@@H](O)[C@H](O)[C@H]2O)/C1=C/C", "note": "(stereo in doubt)", "IC50": "> 15"}
    ]}
  ]
}
